S100A4 MyoIIA: blocks human S100A4 binding to myosin IIA peptide; S100A4/TAMRA-MyoIIA peptide fluorescence polarization; 360,000 compounds, 0.14% hits; inhibition, % at 10.7 µM;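 active = mean inhibition of at least 70% across replicates, with every replicate also reaching that level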
Target sequence (P26447 whole entry, looked up): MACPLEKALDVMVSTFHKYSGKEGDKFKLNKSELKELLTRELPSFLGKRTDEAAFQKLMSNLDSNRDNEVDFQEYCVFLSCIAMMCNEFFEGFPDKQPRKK
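incubation = readout 5 min after mixing, signal stable up to 60 min | system = S100A4 monomer protein | buffer or medium = HEPES pH 7.2 with CaCl2, KCl, NaCl, DTT, Triton | benchmarks = neutral control DMSO, positive control TFP | also added = fluorescent myosin IIA peptide, 5 nM | compound dosing = one concentration per compound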
FGF22 binding: binders of recombinant human FGF22 by thermal shift; SYPRO orange fluorescence; percent of sucrose octasulfate shift, DMSO zero; activity (Tm shift, normalised), % at 9.99 µM; 340,000 compounds, 1.5% hits; AID 651658;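 active = mean Tm shift, scaled 0 neutral to 100 positive control, at about 1.3% or above, every replicate too, limit read from the data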
dFosB activator: mouse delta FosB homodimer activation; P13346; purified delta FosB, TAMRA-CDK5 oligo fluorescence polarization; percent of positive-control signal above neutral wells; activation, % at 25 µM; 340,000 compounds, 0.99% hits; AID 493131;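 active = mean activation above about 17%, with every replicate also reaching it, limit read from the data, passing the limit was not always enough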
Target sequence (P13346 whole entry, looked up): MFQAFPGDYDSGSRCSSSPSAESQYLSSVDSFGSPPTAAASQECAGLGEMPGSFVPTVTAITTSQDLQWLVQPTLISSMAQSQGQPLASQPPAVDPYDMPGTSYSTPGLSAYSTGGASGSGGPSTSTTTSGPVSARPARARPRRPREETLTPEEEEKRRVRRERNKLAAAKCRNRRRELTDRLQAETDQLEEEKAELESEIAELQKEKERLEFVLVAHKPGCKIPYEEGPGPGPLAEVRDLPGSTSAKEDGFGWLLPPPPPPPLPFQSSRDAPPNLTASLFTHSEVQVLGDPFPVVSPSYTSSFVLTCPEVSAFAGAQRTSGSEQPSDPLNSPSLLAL
F508del corr: correctors of CFTR F508del function in bronchial epithelial cells; CFBE cells, YFP halide quenching; stimulated with forskolin plus potentiator P3; % fluorescence drop versus neutral controls; activity (quench increase), % at 7.58 µM; 350,000 compounds, 0.36% hits;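 active = mean added fluorescence quench of at least 8% versus neutral control, with both replicates also reaching 8%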;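 also: cells transiently co-express mutant CFTR-F508del with the halide-sensitive YFP; corrector assay measuring rescue of mutant channel to the surface after 24 h compound exposure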
Numbers without * were called inactive; . = not tested or not shown. This is a sample that favours compounds with a hit; in the whole collection about 2.2% have one here.

SMILES | S100A4 MyoIIA | FGF22 binding | dFosB activator | F508del corr
O=C(CCN1CCCCC1)NCC[C@@H]1CC[C@@H](NC(=O)C2CC2)[C@@H](CO)O1 | -27 | 0 | . | -2
COc1ccc(S(=O)(=O)c2nnn(-c3cccc(OC)c3)c2N)cc1 | 0 | 0 | -2 | -2
CCOCCCNC(=O)c1ccc2c(c1)ncn2C1CCCC1 | . | . | 0 | .
COc1cccc(CNC(=O)C[C@H]2CC[C@@H]3[C@@H](COc4ccc(NC(C)=O)cc4C(=O)N3C)O2)c1 | . | 0 | . | -2
CC(C(=O)NC1C(=O)N2C(C(=O)O)=C(CSc3nnnn3C)CSC12)n1cc(Cl)cn1 (configuration not stated) | -24 | 43* | 0 | 1
C/C=C/c1ccc([C@H]2[C@@H](CO)N(C(=O)COC)[C@@H]2CNC(=O)CC)cc1 | -6 | 0 | . | 8.3*
Cc1occc1C(=O)Nc1sc2c(c1C(N)=O)CCC(C(C)(C)C)C2 (configuration not stated) | -2 | . | 1 | .
CCOC(=O)CCc1c(C)n[nH]c1C | -7 | 43* | -1 | -3
CC(=O)c1ccc(N(C(=O)c2ccco2)C(C(=O)NC2CCCC2)c2ccc(N3CCOCC3)cc2)cc1 (configuration not stated) | 1 | 44* | -5 | 0
CC(NC(=O)CN(C)S(=O)(=O)c1cnc[nH]1)c1ccccc1 (configuration not stated) | 0 | 44* | 1 | 0
C[C@@H]1CN([C@H](C)CO)C(=O)c2cc(NC(=O)NC3CCCCC3)ccc2O[C@@H](C)CCCCO[C@@H]1CN(C)Cc1ccc(Cl)c(Cl)c1 | 16 | -1 | . | 2
COc1cc(/C=C2/NC(=O)N(CC(=O)Nc3ccc(C)cc3)C2=O)ccc1Oc1ccc([N+](=O)[O-])cn1 | -1 | 0 | 18* | 0
O=C(NC(Cc1ccccc1)C(=O)N1CCN(S(=O)(=O)c2ccccc2F)CC1)c1ccccc1 (configuration not stated) | -13 | 0 | -4 | 8.7*
CC(C)(Cc1cccc(CC(C)(C)C(=O)O)c1)C(=O)O | 19 | 17* | -12 | -5
COc1ccc2c3c([nH]c2c1)[C@@H](CO)N(Cc1nccs1)CC31CN(Cc2ccncc2)C1 | 13 | 0 | . | 3
C[C@@H]1CN([C@@H](C)CO)C(=O)c2cc(N(C)C)ccc2O[C@@H](C)CCCCO[C@H]1CN(C)C | . | . | . | -2
COc1cc(CN2CC3(CN(C(=O)Nc4c(C)noc4C)C3)c3c(n(C)c4cc(OC)ccc34)[C@H]2CO)cc(OC)c1 | 1 | 0 | . | -2
COCC(=O)Nc1cc(C(=O)NCCc2ccccc2)ccc1Cl | -1 | 0 | -8 | -1
CN(C)Cc1c(O)ccc2c(-c3ccccc3)cc(=O)oc12 | -7 | 43* | 0 | .
CC(=O)N1CCN(c2ccc(NC(=O)/C=C/c3ccccc3)cc2)CC1 | -10 | 44* | -10 | 1
CCOC(=O)CC1(C)Sc2ccccc2N1S(=O)(=O)c1ccc(C)cc1 (configuration not stated) | -4 | 43* | . | -1
O=C(O)c1ccccc1N/N=C/c1cc(Br)cc(Br)c1O | 1 | 44* | -10 | 1
C[C@@H]1CN([C@@H](C)CO)C(=O)c2cc(-c3cncnc3)cnc2O[C@H]1CN(C)C(=O)Cc1ccccc1 | 5 | 0 | . | 2
C[C@H](CO)N1C[C@H](C)[C@H](CN(C)Cc2ccc(C(F)(F)F)cc2)Oc2c(NC(=O)c3cnccn3)cccc2C1=O | -2 | 0 | . | 2
O=[N+]([O-])c1ccc(-c2ccc(/C=N/Nc3nc(NCc4ccccc4)nc(N4CCOCC4)n3)o2)cc1 | . | . | 21* | .
COc1ccc(NC(=O)c2ccc(NC(=O)CN3CCN(c4ccccc4O)CC3)cc2)cc1 | 5 | 43* | . | -4
Cc1ccc(-c2ccc3c(c2)O[C@@H](CN(C)C(=O)C2CCCCC2)[C@@H](C)CN([C@@H](C)CO)S3(=O)=O)cc1 | . | . | . | 0
